Active and inactive are the calls of the source. The calls are words filed in the database; no cut-off is given here.
Key:
[1] = system: Toxoplasma gondii; test: Stimulation of Toxoplasma gondii recombinant PBGS using 5-ALA as substrate relative to control
Summary of the method: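 Recombinant T. gondii PBGS (hemB in pET-21b, expressed in BL21 E. coli) at 250 nM subunit in 100 mM Tris-HCl pH 8.0, 1 mM MgCl2, 5 mM DTT, with 200 μM 5-ALA, 20 min at 36 °C. Porphobilinogen was read with Ehrlich's reagent, and turnover was kept at or below 30%.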

[2] = target: T1, Delta-aminolevulinic acid dehydratase (Drosophila melanogaster, UniProt Q9VTV9); test: Inhibition of Drosophila melanogaster recombinant PBGS using 5-ALA as substrate
T1 sequence (Q9VTV9 whole entry): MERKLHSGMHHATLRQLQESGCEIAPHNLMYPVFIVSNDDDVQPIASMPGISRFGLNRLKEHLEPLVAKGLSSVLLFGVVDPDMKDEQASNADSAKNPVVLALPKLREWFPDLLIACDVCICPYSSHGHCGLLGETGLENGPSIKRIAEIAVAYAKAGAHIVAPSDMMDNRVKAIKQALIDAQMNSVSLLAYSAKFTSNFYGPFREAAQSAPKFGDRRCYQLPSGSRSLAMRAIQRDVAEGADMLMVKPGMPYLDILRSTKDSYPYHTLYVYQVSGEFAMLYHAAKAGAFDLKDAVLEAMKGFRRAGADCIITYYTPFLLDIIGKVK

[3] = target: Delta-aminolevulinic acid dehydratase (Yersinia enterocolitica W22703) (UniProt F4MUJ9); test: Stimulation of Yersinia enterocolitica recombinant PBGS expressed in Escherichia coli using 5-ALA as substrate relative to control
Sequence of Delta-aminolevulinic acid dehydratase (Yersinia enterocolitica W22703) (F4MUJ9 as listed by the source): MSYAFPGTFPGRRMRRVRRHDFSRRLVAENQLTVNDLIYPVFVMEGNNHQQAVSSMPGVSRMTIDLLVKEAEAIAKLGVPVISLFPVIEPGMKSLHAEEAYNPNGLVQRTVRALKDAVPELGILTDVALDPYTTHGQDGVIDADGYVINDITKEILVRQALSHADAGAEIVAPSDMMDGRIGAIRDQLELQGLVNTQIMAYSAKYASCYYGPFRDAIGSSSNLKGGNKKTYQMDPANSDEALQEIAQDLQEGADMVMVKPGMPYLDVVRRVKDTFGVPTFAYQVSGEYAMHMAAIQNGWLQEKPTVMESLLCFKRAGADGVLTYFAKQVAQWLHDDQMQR
Summary of the method: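 Y. enterocolitica PBGS, expressed in E. coli from pET3, at 150 nM subunit in 100 mM BTP-HCl pH 8.0 with 1 mM MgCl2, 5 mM DTT, 100 mM KCl and 0.2 mM 5-ALA, 10 min at 36 °C. Porphobilinogen read with Ehrlich's reagent. Activity normalized to 6.7% DMSO control as 100%. EC50 from variable-slope agonist fit.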

[4] = target: T2, Delta-aminolevulinic acid dehydratase (Escherichia coli (strain K12), UniProt P0ACB2); test: Stimulation of Escherichia coli recombinant PBGS using 5-ALA as substrate
T2 sequence (P0ACB2 whole entry): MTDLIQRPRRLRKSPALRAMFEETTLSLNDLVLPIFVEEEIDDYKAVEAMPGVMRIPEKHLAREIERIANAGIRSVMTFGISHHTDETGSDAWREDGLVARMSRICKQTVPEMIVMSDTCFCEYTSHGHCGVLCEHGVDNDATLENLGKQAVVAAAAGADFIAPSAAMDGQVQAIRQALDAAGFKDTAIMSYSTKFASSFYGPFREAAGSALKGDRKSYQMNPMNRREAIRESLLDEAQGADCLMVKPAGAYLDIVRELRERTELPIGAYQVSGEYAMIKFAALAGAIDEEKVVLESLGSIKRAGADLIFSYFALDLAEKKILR
Summary of the method: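 E. coli PBGS at 200 nM subunit in 100 mM BTP-HCl pH 8.1 with 1 mM MgCl2, 10 μM ZnCl2, 5 mM DTT and 0.2 mM 5-ALA, 10 min at 36 °C. Porphobilinogen detected with Ehrlich's reagent. Activity normalized to control with 6.7% DMSO set at 100%. EC50 by log(agonist) vs response variable-slope fit.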

[5] = Stimulation of Toxoplasma gondii recombinant PBGS using 5-ALA as substrate
Summary of the method: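 T. gondii PBGS, expressed from pET-21b in BL21 E. coli and purified, at 250 nM subunit in 100 mM Tris-HCl pH 8.0 with 1 mM MgCl2, 5 mM DTT and 0.2 mM 5-ALA, 20 min at 36 °C. Porphobilinogen detected with Ehrlich's reagent. Activity normalized to 6.7% DMSO control. EC50 by variable-slope agonist fit.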

[6] = target: T3, Delta-aminolevulinic acid dehydratase (Homo sapiens, UniProt P13716); test: Inhibition of human PBGS using 5-ALA as substrate
T3 sequence (P13716 whole entry): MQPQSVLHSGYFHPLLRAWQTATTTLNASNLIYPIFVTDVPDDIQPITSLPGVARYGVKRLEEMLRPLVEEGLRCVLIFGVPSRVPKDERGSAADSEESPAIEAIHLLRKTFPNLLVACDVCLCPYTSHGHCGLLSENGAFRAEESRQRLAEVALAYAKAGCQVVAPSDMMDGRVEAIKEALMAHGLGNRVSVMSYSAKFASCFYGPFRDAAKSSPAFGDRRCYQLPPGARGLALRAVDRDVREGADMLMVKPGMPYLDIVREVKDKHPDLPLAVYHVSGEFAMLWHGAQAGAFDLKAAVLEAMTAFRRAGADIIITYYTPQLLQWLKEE

[7] = target: T4, Delta-aminolevulinic acid dehydratase (Escherichia coli (strain K12)) (UniProt P0ACB2); test: Stimulation of Escherichia coli recombinant PBGS using 5-ALA as substrate relative to control
T4 sequence (whole entry): T2 sequence (P0ACB2 whole entry)
Summary of the method: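 E. coli PBGS at 200 nM subunit in 100 mM BTP-HCl pH 8.1 with 1 mM MgCl2, 10 μM ZnCl2, 5 mM DTT and 0.2 mM 5-ALA, 10 min at 36 °C. Porphobilinogen detected with Ehrlich's reagent. EC50 by log(agonist) vs response variable-slope fit.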

[8] = target: T5, Delta-aminolevulinic acid dehydratase, chloroplastic (Pisum sativum, UniProt P30124); test: Inhibition of Pisum sativum PBGS using 5-ALA as substrate; parameters: species or system Lathyrus oleraceus
T5 sequence (P30124 whole entry): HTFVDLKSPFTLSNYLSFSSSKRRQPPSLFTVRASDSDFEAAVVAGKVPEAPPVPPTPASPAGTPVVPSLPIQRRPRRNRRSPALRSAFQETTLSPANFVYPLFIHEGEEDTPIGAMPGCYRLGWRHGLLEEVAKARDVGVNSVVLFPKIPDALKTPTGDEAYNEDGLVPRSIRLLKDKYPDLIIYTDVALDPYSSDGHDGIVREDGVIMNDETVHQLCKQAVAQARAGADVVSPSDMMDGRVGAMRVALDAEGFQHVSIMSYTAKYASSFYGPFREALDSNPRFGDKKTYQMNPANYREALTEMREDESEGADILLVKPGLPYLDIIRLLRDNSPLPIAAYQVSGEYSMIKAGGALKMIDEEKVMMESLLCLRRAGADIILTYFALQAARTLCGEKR
Summary of the method: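 Pea (P. sativum) PBGS at 300 nM subunit in 100 mM BTP-HCl pH 8.5 with 1 mM MgCl2, 5 mM DTT and 0.2 mM 5-ALA, 15 min at 36 °C. Porphobilinogen detected with Ehrlich's reagent. Activity normalized to 6.7% DMSO control as 100%. IC50 from variable-slope normalized-response fit.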

[9] = target: Delta-aminolevulinic acid dehydratase (Pseudomonas aeruginosa (strain ATCC 15692 / PAO1 / 1C / PRS 101 / LMG12228)) (UniProt Q59643); test: Inhibition of Pseudomonas aeruginosa PAO1 recombinant PBGS using 5-ALA as substrate at […]
Sequence of Delta-aminolevulinic acid dehydratase (Pseudomonas aeruginosa (strain ATCC 15692 / PAO1 / 1C / PRS 101 / LMG12228)) (Q59643 whole entry): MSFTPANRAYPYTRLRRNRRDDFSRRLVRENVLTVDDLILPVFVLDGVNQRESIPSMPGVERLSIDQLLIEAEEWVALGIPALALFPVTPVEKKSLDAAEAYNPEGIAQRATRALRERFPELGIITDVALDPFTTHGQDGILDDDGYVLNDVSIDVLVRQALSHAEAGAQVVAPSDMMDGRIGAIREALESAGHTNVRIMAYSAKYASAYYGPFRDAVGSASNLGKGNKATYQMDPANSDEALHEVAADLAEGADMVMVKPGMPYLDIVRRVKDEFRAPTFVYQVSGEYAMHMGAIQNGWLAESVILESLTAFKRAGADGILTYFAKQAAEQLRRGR

[10] = target: T6, Delta-aminolevulinic acid dehydratase (Wolbachia sp. subsp. Brugia malayi (strain TRS), UniProt Q5GSR3); test: Inhibition of C-terminal His-tagged Wolbachia PBGS using 5-ALA as substrate
T6 sequence (Q5GSR3 whole entry): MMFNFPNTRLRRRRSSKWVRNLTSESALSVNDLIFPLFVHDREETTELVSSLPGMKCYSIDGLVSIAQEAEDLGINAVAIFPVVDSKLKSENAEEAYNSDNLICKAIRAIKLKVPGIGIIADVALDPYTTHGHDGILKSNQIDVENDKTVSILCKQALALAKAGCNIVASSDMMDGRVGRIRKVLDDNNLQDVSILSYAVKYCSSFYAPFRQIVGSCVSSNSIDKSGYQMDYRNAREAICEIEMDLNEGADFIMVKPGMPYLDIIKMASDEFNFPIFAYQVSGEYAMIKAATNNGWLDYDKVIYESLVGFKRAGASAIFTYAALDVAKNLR

[11] = target: T7, Delta-aminolevulinic acid dehydratase (Pseudomonas aeruginosa (strain ATCC 15692 / PAO1 / 1C / PRS 101 / LMG12228), UniProt Q59643); test: Stimulation of Pseudomonas aeruginosa PAO1 recombinant PBGS using 5-ALA as substrate
T7 sequence (Q59643 whole entry): as the sequence (Q59643 whole entry) above
Summary of the method: (§1)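 His-tagged PaPBGS at 150 nM subunit in 100 mM Tris-HCl pH 8.0 with 1 mM MgCl2, 100 mM KCl and 0.2 mM 5-ALA, 10 min at 36 °C, with turnover at most 30%. Porphobilinogen read with Ehrlich's reagent. Activity normalized to 6.7% DMSO control as 100%. EC50 from variable-slope agonist fit.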

[12] = target: Delta-aminolevulinic acid dehydratase (Yersinia enterocolitica W22703, UniProt F4MUJ9); test: Stimulation of Yersinia enterocolitica recombinant PBGS expressed in Escherichia coli using 5-ALA as substrate
Sequence of Delta-aminolevulinic acid dehydratase (Yersinia enterocolitica W22703, UniProt F4MUJ9) (F4MUJ9 whole entry, one chain of several): as the sequence (F4MUJ9 as listed by the source) above

[13] = target: Delta-aminolevulinic acid dehydratase (Pseudomonas aeruginosa (strain ATCC 15692 / PAO1 / 1C / PRS 101 / LMG12228)) (UniProt Q59643); test: Stimulation of Pseudomonas aeruginosa PAO1 recombinant PBGS using 5-ALA as substrate relative to control; summary of the method: as §1
[14] = target: Delta-aminolevulinic acid dehydratase (Pseudomonas aeruginosa (strain ATCC 15692 / PAO1 / 1C / PRS 101 / LMG12228)) (UniProt Q59643); test: Stimulation of Pseudomonas aeruginosa PAO1 recombinant PBGS using 5-ALA as substrate at […]
[15] = system: Toxoplasma gondii; test: Stimulation of Toxoplasma gondii recombinant PBGS using 5-ALA as substrate at […]
[16] = target: T4, Delta-aminolevulinic acid dehydratase (Escherichia coli (strain K12)); test: Inhibition of Escherichia coli recombinant PBGS using 5-ALA as substrate at […]
[17] = Ratio of IC50 for Pisum sativum PBGS to IC50 for C-terminal His-tagged Wolbachia PBGS
[18] = target: Delta-aminolevulinic acid dehydratase (Yersinia enterocolitica W22703) (UniProt F4MUJ9); test: Inhibition of Yersinia enterocolitica recombinant PBGS expressed in Escherichia coli using 5-ALA as substrate at […]
[19] = target: T7, Delta-aminolevulinic acid dehydratase; test: Inhibition of Pseudomonas aeruginosa PAO1 recombinant PBGS using 5-ALA as substrate
Summary of the method: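 Turnover kept at or below 30%. Porphobilinogen measured with Ehrlich's reagent. IC50 by variable-slope fit of activity normalized to DMSO control.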

[20] = system: Toxoplasma gondii; test: Inhibition of Toxoplasma gondii recombinant PBGS using 5-ALA as substrate at […]
[21] = target: Delta-aminolevulinic acid dehydratase (Yersinia enterocolitica W22703) (UniProt F4MUJ9); test: Stimulation of Yersinia enterocolitica recombinant PBGS expressed in Escherichia coli using 5-ALA as substrate at […]
[22] = target: T4, Delta-aminolevulinic acid dehydratase (Escherichia coli (strain K12)); test: Stimulation of Escherichia coli recombinant PBGS using 5-ALA as substrate at […]

O=C(NCCc1nc2c(C(=O)O)cccc2n1Cc1cccc(C(F)(F)F)c1)c1cccs1
Smax [1]: 130% | IC50 [2]: > 1000 µM | Smax [3]: 123% | EC50 [4]: 19 µM | EC50 [5]: 21 µM | IC50 [6]: 500 µM | Smax [7]: 116% | IC50 [8]: > 500 µM | inhibition [9]: inactive | IC50 [10]: 500 µM | EC50 [11]: 15 µM | EC50 [12]: 23 µM | Smax [13]: 136%

O=C(O)c1c2c(nc3ccccc13)CCN(C(=O)c1cccc(C(F)(F)F)c1)C2
Smax [14]: 100% | Smax [15]: 100% | inhibition [16]: inactive | IC50 [2]: > 1000 µM | Ratio IC50 [17]: 10 | inhibition [18]: inactive | IC50 [8]: 88.2 µM | IC50 [19]: 475 µM | inhibition [20]: inactive | inhibition [9]: inactive | Smax [21]: 100% | Smax [22]: 100%
